Measurements taken from ChEMBL document CHEMBL1240321, “Cyclostreptin binds covalently to microtubule pores and lumenal taxoid binding sites” (Nat Chem Biol, 2007).
Active and inactive are the calls of the source. The calls are words filed in the database; no cut-off is given here.

How the values were obtained:
[1] = Induction of mitotic cell cycle arrest in potoroo PtK2 cells assessed as accumulation of cells at G1/G0 phase at 2 uM after 7 hrs by flow cytometry (Rvb= 60%); type: functional, Potorous tridactylus
[2] = Induction of mitotic cell cycle arrest in potoroo PtK2 cells assessed as accumulation of cells at G2+M phase at 5 uM treated for 7 hrs, washed followed by 48 hrs incubation by flow cytometry (Rvb= 22.3%); type: functional, Potorous tridactylus
[3] = Binding affinity to beta-tubulin 219-243 amino acid sequence by mass spectroscopy
Method in brief: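 Polymerized native microtubules (20 µM tubulin, 25 µM ligand, 30 min, 37 °C in GAB with 1 mM GTP) pelleted and washed, then digested with trypsin (2 h, 37 °C) or chymotrypsin (1 h, 25 °C). Peptides analysed by nano-HPLC triple-quadrupole MS with precursor ion scanning for the m/z 249.0 cyclostreptin fragment. Adduct stoichiometry taken from the 219–243 peptide signal.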

[4] = Displacement of [3H]discodermolide from microtubule assessed as bound radioligand level at 20 uM treated after radioligand addition by competitive binding assay
[5] = Displacement of [3H]epothilone B from microtubule assessed as bound radioligand level at 20 uM treated before radioligand addition by competitive binding assay
[6] = Induction of mitotic cell cycle arrest in potoroo PtK2 cells assessed as accumulation of cells at G2+M phase at 2 uM treated for 7 hrs, washed followed by 16 hrs incubation by flow cytometry (Rvb= 23%); type: functional, Potorous tridactylus
[7] = Induction of mitotic cell cycle arrest in potoroo PtK2 cells assessed as accumulation at S phase at 2 uM treated for 7 hrs, washed followed by 16 hrs incubation by flow cytometry (Rvb= 16%); type: functional, Potorous tridactylus
[8] = Induction of mitotic cell cycle arrest in potoroo PtK2 cells assessed as accumulation of cells at SubG1 phase at 2 uM treated for 7 hrs, washed followed by 48 hrs incubation by flow cytometry (Rvb= 1.1%); type: functional, Potorous tridactylus
PtK2 [9] = assay: Induction of micronucleation in potoroo PtK2 cells at 2 uM treated for 7 hrs followed by compound washout measured after 16 hrs by flow cytometry; details: Potorous tridactylus
[10] = Induction of mitotic cell cycle arrest in potoroo PtK2 cells assessed as accumulation at S phase at 5 uM treated for 7 hrs, washed followed by 16 hrs incubation by flow cytometry (Rvb= 16%); type: functional, Potorous tridactylus
A549 [11] = assay: Induction of mitotic cell cycle arrest in human A549 cells assessed as accumulation of cells at G1/G0 phase at 100 nM after 24 hrs by flow cytometry (Rvb= 39.2%); type: functional
[12] = Induction of mitotic cell cycle arrest in potoroo PtK2 cells assessed as accumulation of cells at SubG1 phase at 2 uM treated for 7 hrs, washed followed by 16 hrs incubation by flow cytometry (Rvb= 2%); type: functional, Potorous tridactylus
[13] = Cytotoxicity against human 1A9PTX22 cells; type: functional, cell-based; details: 1A9/ptx-22
[14] = Induction of micronucleation in potoroo PtK2 cells at 5 uM after 7 hrs by flow cytometry; type: functional, Potorous tridactylus
[15] = Displacement of [3H]epothilone B from microtubule assessed as bound radioligand level at 20 uM treated after radioligand addition by competitive binding assay
PtK2 [16] = assay: Induction of microtubule bundle formation in potoroo PtK2 cells at 5 uM after 7 hrs by flow cytometry; type: cell-based; details: Potorous tridactylus
[17] = Induction of mitotic cell cycle arrest in potoroo PtK2 cells assessed as accumulation of cells at G1/G0 phase at 5 uM treated for 7 hrs, washed followed by 48 hrs incubation by flow cytometry (Rvb= 65.8%); type: functional, Potorous tridactylus
[18] = Induction of mitotic cell cycle arrest in potoroo PtK2 cells assessed as accumulation of cells at G1/G0 phase at 5 uM treated for 7 hrs, washed followed by 16 hrs incubation by flow cytometry (Rvb= 59%); type: functional, Potorous tridactylus
A2780 = assay: Induction of mitotic cell cycle arrest in human A2780 cells assessed as accumulation of cells at S phase at 100 nM after 24 hrs by flow cytometry (Rvb= 17.5%); type: functional
[19] = Induction of mitotic cell cycle arrest in potoroo PtK2 cells assessed as accumulation of cells at G2+M phase at 5 uM after 7 hrs by flow cytometry (Rvb= 22.1%); type: functional, Potorous tridactylus
[20] = Cytotoxicity against human A2780AD cells; type: functional, cell-based; details: A2780 ADR
[21] = Induction of mitotic cell cycle arrest in human A2780AD cells assessed as accumulation of cells at G1/G0 phase at 100 nM after 24 hrs by flow cytometry (Rvb= 59.2%); type: functional, A2780 ADR
A549 [22] = assay: Binding affinity to beta-tubulin in human A549 cells at 1 uM after 24 hrs by HPLC analysis; type: cell-based
Method in brief: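 A549 monolayers exposed 24 h to 1 µM ligand or 0.1% DMSO. Tubulin purified from homogenate supernatant by one-step DEAE ion exchange (0.4 M KCl load, 0.8 M KCl elution) to 90% purity. Tryptic or chymotryptic digests analysed by HPLC-MRM with Q3 at m/z 249.0. Adduct fraction estimated from the areas of modified and unmodified peptide peaks.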

[23] = Induction of mitotic cell cycle arrest in potoroo PtK2 cells assessed as accumulation of cells at SubG1 phase at 2 uM after 7 hrs by flow cytometry (Rvb= 2.4%); type: functional, Potorous tridactylus
[24] = Induction of mitotic cell cycle arrest in potoroo PtK2 cells assessed as accumulation of cells at G2+M phase at 2 uM after 7 hrs by flow cytometry (Rvb= 22.1%); type: functional, Potorous tridactylus
A549 [25] = assay: Induction of mitotic cell cycle arrest in human A549 cells assessed as accumulation at S phase at 100 nM after 24 hrs by flow cytometry (Rvb= 16%); type: functional
A549 [26] = assay: Induction of mitotic cell cycle arrest in human A549 cells assessed as accumulation of cells at G2+M phase at 100 nM after 24 hrs by flow cytometry (Rvb= 19.6%); type: functional
A549 [27] = assay: Induction of mitotic cell cycle arrest in human A549 cells assessed as accumulation of cells at SubG1 phase at 100 nM after 24 hrs by flow cytometry (Rvb= 25%); type: functional
PtK2 [28] = assay: Induction of micronucleation in potoroo PtK2 cells at 2 uM treated for 7 hrs followed by compound washout measured after 48 hrs by flow cytometry; type: functional, cell-based; details: Potorous tridactylus
PtK2 [29] = assay: Induction of micronucleation in potoroo PtK2 cells at 5 uM treated for 7 hrs followed by compound washout measured after 48 hrs by flow cytometry; type: functional, cell-based; details: Potorous tridactylus
[30] = Displacement of [3H]paclitaxel from microtubule assessed as bound radioligand level at 20 uM treated after radioligand addition by competitive binding assay
[31] = Induction of mitotic cell cycle arrest in potoroo PtK2 cells assessed as accumulation at S phase at 2 uM treated for 7 hrs, washed followed by 48 hrs incubation by flow cytometry (Rvb= 10.7%); type: functional, Potorous tridactylus
[32] = Induction of micronucleation in potoroo PtK2 cells at 5 uM treated for 7 hrs followed by compound washout measured after 16 hrs by flow cytometry; type: functional, Potorous tridactylus
[33] = Cytotoxicity against human 1A9PTX10 cells; type: functional, cell-based; details: 1A9/ptx-10
PtK2 [34] = assay: Induction of microtubule bundle formation in potoroo PtK2 cells at 2 uM treated for 7 hrs followed by compound washout measured after 48 hrs by flow cytometry; type: cell-based; details: Potorous tridactylus

In the case of CC1=C[C@H]2[C@@H](O)[C@H](C)[C@@H](O)[C@@H]2[C@H]2[C@@H]3C4=C5O[C@](C)(CC[C@@H](OC4=O)[C@H]5C)[C@@H]3C[C@@H]12 [CYCLOSTREPTIN], the Activity [1] is reported as 48%, the Activity [2] is reported as 77.1% and the Activity [3] is reported as “Active”. The Activity [4] was 96%, the Activity [5] was 12% and the Activity [6] was 59%. The Activity [7] was 17%, the Activity [8] was 7.1% and the Activity (PtK2 [9]) was 70%. For the same compound, the Activity [10] was 12.6%, the Activity (A549 [11]) was 4% and the Activity [12] was 3.5%. It also gave an IC50 [13] of 58 nM, an Activity [14] of 4% and an Activity [15] of 79%. For the same compound, the Activity (PtK2 [16]) was 4%, the Activity [17] was 9.4% and the Activity [18] was 18.5%. The Activity (A2780) was 10.6%, the Activity [19] was 35% and the IC50 [20] was 51 nM. For the same compound, the Activity [21] was 6.6%, the Activity (A549 [22]) was “Active” and the Activity [23] was 2.6%. For the same compound, the Activity [24] was 32%, the Activity (A549 [25]) was 9% and the Activity (A549 [26]) was 72%. The Activity (A549 [27]) was 15%, the Activity (PtK2 [28]) was “Active” and the Activity (PtK2 [29]) was “Active”. The Activity [30] was 60%, the Activity [31] was 10% and the Activity [32] was 70%. The IC50 [33] was 240 nM and the Activity (PtK2 [34]) was “Active”.
